Results published in ChEMBL document CHEMBL4513216, “Probing the Open Global Health Chemical Diversity Library for Multistage-Active Starting Points for Next-Generation Antimalarials” (ACS Infect Dis, 2020).

Assay: Toxicity liver stage against HepG2, at 10uM
Type: cell-based
Parameters: test concentration 10 uM, cell line HepG2-A16-CD81EGFP
Conditions: human, HepG2-A16-CD81EGFP cells; read-out: INHIBITION
Summary of the method: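 Uninfected HepG2-A16-CD81EGFP cells, 3 × 10^3 per well, 1536-well, plated on prespotted compound at 10 μM final, parasite-free screening media added to match infected plates; puromycin 10 μM positive, DMSO 0.5% negative; run in parallel with 48 h PbLuc assay at 37 °C, 5% CO2; viability by CellTiter-Glo luminescence, normalized to controls.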

SMILES | cytotoxicity at 10 µM [%]
COc1ccc(S(=O)(=O)N[C@H]2CN(C(C)=O)C[C@@H]2C(C)C)cc1F | -0.277
O=C(CCc1cscn1)N1CCCC1c1noc(C2CC2)n1 (stereo not given) | -10.9
CN(CC(=O)N(C)C1CCN(CC2CCOC2)CC1)c1ccccc1 (stereo not given) | -9.45
Cc1ccccc1OCC(=O)N1CC[C@]2(C[C@@H](OCC3CC3)CO2)C1 | 3.1
O=C(c1cccs1)N1CCN(CC2CC2)c2ncccc2C1 | 0.835
CN(Cc1ccco1)C1CCC12CCN(C(=O)c1ccncc1)CC2 (stereo not given) | 2.82
CCN(CC)C(=O)Cn1ccc2cc(NC(=O)C3CCCCC3)ccc21 | -5.04
Cc1cc(Oc2ccccc2C)nc(C2CCCN2)n1 (stereo not given) | 1.22
Cc1noc(C)c1C(=O)NCC(c1cccc(F)c1)N(C)C (stereo not given) | -13.1
Cc1cc(C(=O)NCC(C)C)c2c(C3CCCN3)noc2n1 (stereo not given) | 7.05
c1cncc(-c2noc(CN3CCc4cncnc4C3)n2)c1 | -3.39
c1cc(CN2CCOCC3(CCNCC3)C2)ccn1 | -71
CN(C(=O)NCCCN1CCCC1)C1CCN(c2ccccc2)C1=O (stereo not given) | 0.864
COc1ccc(C(=O)N2CCC3(CC2)c2ccccc2[C@@H](N)[C@@H]3O)cc1 | -3.34
CSc1ccc(-c2nc(CN3CCC(CN)C3)c(C)o2)cc1 (stereo not given) | -2.65
Cc1ccsc1-c1nccn1CCN1CCCOC1=O | -4.68
CN1CCCN(c2nc(C3CC3)ns2)CC1 | -3.23
Cc1cn2c(n1)CCC(NC(=O)c1[nH]nc(C)c1Br)C2 (stereo not given) | -17.6
N#Cc1ccc(S(=O)(=O)N2CC(CC(=O)O)c3ccccc32)cc1 (stereo not given) | 0.513
Oc1cccc(CN2C[C@@H]3CC[C@H]2CN(Cc2ccncc2)C3)c1 | -131
CCc1[nH]ncc1C(=O)N1CCN(c2nc(C)cc(OC)n2)CC1 | 3.51
COC(=O)C1CN(Cc2nc(C(C)(C)C)cs2)C[C@@H](C)O1 (stereo not given in full) | -8.22

SMILES | cytotoxicity at 10 µM [%]
Cc1cccc(CN2CCCC3(CCN(CC(=O)N(C)C)C3=O)C2)n1 (stereo not given) | -119
COc1ccc(NC(=O)Cn2cc(-c3ccccc3)ncc2=O)cn1 | -4.73
CN(C)C(=O)CO[C@H]1CO[C@@]2(CCN(Cc3ccsc3)C2)C1 | -111
CN1CCN(C2CCN(Cc3ccc(Cl)cc3)CC2)C1=O | 7.9
CC(NCC1CCN(CCO)CC1)c1cccnc1 (stereo not given) | -5.6
CCN1C(=O)CCC12CCC(NC(=O)c1cc(C)on1)CC2 (stereo not given) | -0.0663
Cc1ccc(C(=O)N2CC(C)(C)[C@@](C)(O)C2)cc1N1CCNC1=O | -2.76
CN(C)CC(=O)N1CCc2cccc(S(=O)(=O)N3CCOCC3)c2C1 | 6.8
O=C(CN1CCCCC1Cn1cccn1)NC1CCOCC1 (stereo not given) | 4.08
CCC(CO)NC(=O)Cc1ccc(NC(=O)CC2=CCCCC2)cc1 (stereo not given) | 0.571
COc1cccc(CN(C)C(C)c2ccco2)c1OCCn1ccnc1 (stereo not given) | -0.7
CCC1=N[C@@]2(CC[C@@H]3CN(C(=O)NCc4ccccc4C)C[C@@H]32)C(=O)N1 | -71.1
O=C(NCN1CCc2ccccc2C1)c1cnccn1 | 20.2
Cc1cscc1C(=O)Nc1cc(CSCCO)ccn1 | -25.5
O=C(c1cccnc1O)N1CCN(Cc2ccccc2F)CC1 | 5.57
CC(C)N(C)C(=O)COc1ccc(-c2noc(C3CCCO3)n2)cc1 (stereo not given) | 4.24
CN(Cc1nnc(C2CC2)n1C)C1CCN(Cc2ccncc2)C1 (stereo not given) | -10.3
Cn1cc(CN2C[C@@H]3COC[C@]3(CNC(=O)c3ccccc3)C2)cn1 | -4.02
Cn1cnc2c1C(COCC1CCOCC1)CN(C1CCOCC1)C2 (stereo not given) | -4.22
Cc1cnn(CC2CN(c3ccc(C#N)cn3)CCO2)c1 (stereo not given) | -1.26
Cc1nc(C(=O)N[C@H]2COC[C@@H]2N2CCCCC2)cs1 | 15.5
Cc1nc2cc(F)cc(C(=O)N3CCN(CCO)CC3)c2nc1C | -3.31

SMILES | cytotoxicity at 10 µM [%]
Cc1cnn(C2CCCN(C(=O)c3ccc(N(C)C)nn3)C2)c1 (stereo not given) | -5.36
CC(C)CS(=O)(=O)N1CCC2(CN(c3ccsc3)C(=O)CN2C)C1 (stereo not given) | 6.88
COCCC(=O)N(CCC#N)c1ccc2c(c1)OCCO2 | -1.23
CNC(=O)c1cnn2c(C3CCCN3C)ccnc12 (stereo not given) | 3.74
Cc1n[nH]c(C)c1NC(=O)CN1CCCC1Cn1cncn1 (stereo not given) | 15.5
Cc1cc(C2CCCN(C(=O)c3cnccn3)C2)ccn1 (stereo not given) | 0.204
CCOc1ccc(Cl)c(C(=O)N2CCN(C(=O)c3ccoc3C)CC2)n1 | -6.69
CCn1ccnc1CN1CCCN(C(=O)Cc2csc(C)n2)CC1 | -2.12
O=C(Nc1cccnc1N1CCSCC1)c1cc2c(s1)CCCCC2 | -3.25
COc1ccc(F)c(F)c1CN1CCC2(CC1)[C@H](O)C[C@@H]2OCCN | -14.5
Cc1cnn(C2CCCN(C(=O)c3cn(-c4ccccc4)nc3C)C2)c1 (stereo not given) | -5.46
O=C(Cc1ccc2c(c1)CCCC2)N[C@@H]1CC[C@@H](n2ccnc2)[C@@H]1O | -5.69
CS(=O)(=O)N1Cc2nccn2CC(CN2CCCC2=O)C1 (stereo not given) | 5.8
CCc1ccc(CN2CC[C@H]3[C@H]2CC(=O)N3Cc2cccc(C)n2)o1 | -2.19
CC(O)C(=O)N1CCN(c2ccccc2Cl)C(=O)C1 (stereo not given) | -1.59
CCCNC(=O)CN1CCC(NCc2csc(C(C)C)n2)CC1 | -1.4
CC(CCNC(=O)NCCc1ccc(S(N)(=O)=O)cc1)c1ccccc1 (stereo not given) | -17.4
Cc1c[nH]nc1C1CCCN(C(=O)c2c(C)noc2C)C1 (stereo not given) | -3.53
CC(C)c1nc(-c2ccnc(N3CCNCC3)n2)no1 | 1.01
Cc1n[nH]c2c1C(c1ccc(F)cc1)SCC(=O)N2 (stereo not given) | 2.06
COc1cccc(CNC(=O)CCOc2ccccc2C)c1 | -1.2
O=C(NCc1ccc2c(c1)CCCO2)c1cn2c(n1)CNCC2 | -15.7

SMILES | cytotoxicity at 10 µM [%]
Cc1cc(CN(C)Cc2cnc3c(c2)c(C)nn3C)no1 | 0.995
c1ccc2sc(N3CCOC(Cn4cccn4)C3)nc2c1 (stereo not given) | -12.8
CNc1cccc(C2CCN(C(C)=O)CC2)n1 | 7.49
OC(CN1CCOCC1)CN1CCc2c(ncn2C2CC2)C1 (stereo not given) | 2.45
CC(c1cc(F)ccc1F)N1CCN(C(=O)c2ccc(=O)[nH]c2)CC1 (stereo not given) | 5.94
Nc1ccc(C(=O)N2CCCC(C(=O)CCc3ccccc3)C2)cn1 (stereo not given) | -7.98
CNc1cc(N2CCCC2CNCc2cccc(C(N)=O)c2)ncn1 (stereo not given) | -7.72
CCc1ccc(CN2CCc3[nH]nc(C(=O)N4CCNC(=O)C4)c3C2)o1 | 17.5
COC[C@]12COC[C@H]1CN(Cc1ccc3c(c1)OCO3)C2 | -108
NC1(C(=O)NCCC2CN(Cc3ccco3)CCO2)CCCC1 (stereo not given) | -1.03
CN(C)c1ncccc1CNS(=O)(=O)c1ccccc1Cl | -15.3
CC(=O)N1CCN(c2cc(-c3ccccc3)nc3c(C)c(C)nn23)CC1 | -13.1
COCCN1CC[C@H](OC)[C@@H]1Cc1ccccc1 | -0.675
C[C@]12CCCCN(C(=O)c3ccccn3)[C@H]1CCCC(=O)N2 | -20.1
CCSc1ccc(NC(=O)NC(C)c2c(C)noc2C)cn1 (stereo not given) | -3.69
Cc1ccc(CN2C[C@H]3C(=O)N(CC4CC4)C[C@@]3(C(=O)O)C2)c(F)c1F | 7.47
Cc1ccc(CN2CCOCC3(CCN(Cc4cccs4)C3)C2)o1 (stereo not given) | -5.61
Cc1cccc(CN2C[C@@H]3CCCO[C@@H]3[C@H](NS(C)(=O)=O)C2)n1 | -8.06
COc1cc(NCC(c2ccccn2)N2CCOCC2)ncn1 (stereo not given) | -49.1
CC(C)CN1C[C@H]2CCN(C(=O)c3ccccn3)CC[C@H]2S1(=O)=O | 0.582
CCc1cnc(N)nc1NCCCn1cc(Cl)cn1 | 3.5
Cc1noc(C)c1CN(C)C(=O)C1CCCCN1CC(C)C (stereo not given) | 2.64

SMILES | cytotoxicity at 10 µM [%]
CCCS(=O)(=O)N1CCN(c2cc(-n3ccnc3)nc(C)n2)CC1 | -1.89
CC(C)c1nc(C(=O)N2C[C@@H]3CC[C@H]2CN(C2CCOCC2)C3)cs1 | 5.31
CN(CC1CCCCO1)S(=O)(=O)c1cccc(C(=O)N2CCOCC2)c1 (stereo not given) | -12.4
Cc1nnc(N2CCc3cncnc3C2)c(C#N)c1C | -154
COc1ccc(F)cc1NC(=O)NCC1(CN2CCOCC2)CC1 | 3.18
Cc1ccc(N2CCC(C(O)Cc3ccccc3)CC2)nn1 (stereo not given) | -3.43
O=C(c1ccoc1)N1CCC(NCc2cccnc2)CC1 | 8.21
NC(=O)CN1CCC(C(=O)N2CCCC(OCc3cccnc3)C2)CC1 (stereo not given) | -1.88
Cc1nc(CNC(=O)NCC(O)c2ccc(F)cc2)cs1 (stereo not given) | -10.4
CCOC(=O)c1cc(C(C)(O)CCC=C(C)C)on1 (stereo not given) | 2.3
CCc1nc(C2CCCN(C(=O)c3c[nH]c(C(C)C)n3)C2)no1 (stereo not given) | -5.43
CCC(C)(CC(=O)OC)NCc1noc(C)n1 (stereo not given) | -4.39
CN(C)c1nc2c(c(N(C)Cc3n[nH]c4c3CCCC4)n1)CCNCC2 | 3.2
O=C(CO)N1CCCC2(CCN(c3ccsc3)C2=O)C1 (stereo not given) | -66.8
CC(=O)N1[C@H](CN(C)C)C[C@@H]2CN(C(=O)Cc3cccs3)CC[C@@H]21 | -0.155
CN1CCCN(c2nccc(-c3c[nH]nc3-c3ccncc3)n2)CC1 | -11
COc1ccc(C(=O)N2CCOCC2c2[nH]ncc2C)cc1F (stereo not given) | 2.21
COc1cccc(CN2CCCC(Cn3nc(C)nc3C)C2)c1 (stereo not given) | -13.4
c1cnn(CC2CCCN2Cc2ccc(-n3cccn3)cc2)c1 (stereo not given) | -4.8
CCn1cc(CN(C)C(=O)C(c2ccccc2C)N(C)C)cn1 (stereo not given) | 0.0381
CC(c1ccccc1)N1CCC(NC(=O)CCc2ccsc2)CC1 (stereo not given) | 0.91
Cn1ccc2ccc(C(=O)N3CCC[C@H]3C(=O)N3CCOCC3)cc21 | -0.829
